The nature of assay [1]: thallium flux activation in parental CHO cells, counter-screen for KCNQ1 potentiator project (AID 493006;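 active = duplicate-averaged activation above buffer control mean plus 5 SD of those controls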;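 as to activation: fluorescence ratio of max minus min over baseline after K+ and Tl+ depolarization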). Particulars: parental CHO-K1 cells, FluxOR thallium flux, at 10 µM; hits give high values. The essentials: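 Material: untransfected host CHO-K1 cells with FluxOR thallium dye. Timing: overnight 37 °C plating, 90 min RT dye, 20 min compound. Detection: kinetic FluxOR fluorescence, 10 s baseline, 110 s after stimulus. Read-out basis: max-minus-min fluorescence over baseline, percent of buffer-to-R-L3 span. Replicates: duplicate wells per compound, percent values averaged.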
For orientation: The purpose of a counterscreen is to sort out artefacts and off-target activity.

In assay [2] the target is Potassium voltage-gated channel subfamily KQT member 1 (Homo sapiens) (UniProt P51787). Put plainly: KCNQ1 potassium channel potentiators, confirmation, FluxOR thallium flux, CHO cells, duplicates (AID 493007;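 active = potentiation averaged over duplicate wells exceeding buffer-only control mean by more than 3 SD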;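 as to outcome: cells depolarized by a potassium plus thallium sulfate stimulus after compound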). Particulars: KCNQ1 cell line, FluxOR thallium flux fluorescence, at 10 µM; hits give high values, % of reference activator effect, buffer zero. The essentials:
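Test system – KCNQ1-expressing CHO cell line · Incubation – FluxOR dye loading 90 min, compound exposure 20 min, room temperature · Detection – FluxOR Tl+ flux fluorescence, 10 s baseline plus 110 s recording · Controls – buffer-only wells as 0% and R-L3 activator as 100%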

The target of assay [3] is Potassium voltage-gated channel subfamily KQT member 2 (Rattus norvegicus) (UniProt O88943). Put plainly: rat KCNQ2 channel potentiation, selectivity assay for KCNQ1 potentiator project, KCNQ2-CHO-K1 cells (AID 493009;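 active = mean duplicate potentiation above the buffer control mean plus 5 SD of buffer wells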;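 also: assay conditions were tuned for KCNQ1 rather than KCNQ2 modulators; signal is max minus min fluorescence divided by baseline after thallium stimulus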). Particulars: FluxOR thallium flux fluorescence, at 10 µM; hits give high values, scaled: buffer 0, activator control 100.
Sequence of Potassium voltage-gated channel subfamily KQT member 2 (Rattus norvegicus) (O88943 whole entry, looked up): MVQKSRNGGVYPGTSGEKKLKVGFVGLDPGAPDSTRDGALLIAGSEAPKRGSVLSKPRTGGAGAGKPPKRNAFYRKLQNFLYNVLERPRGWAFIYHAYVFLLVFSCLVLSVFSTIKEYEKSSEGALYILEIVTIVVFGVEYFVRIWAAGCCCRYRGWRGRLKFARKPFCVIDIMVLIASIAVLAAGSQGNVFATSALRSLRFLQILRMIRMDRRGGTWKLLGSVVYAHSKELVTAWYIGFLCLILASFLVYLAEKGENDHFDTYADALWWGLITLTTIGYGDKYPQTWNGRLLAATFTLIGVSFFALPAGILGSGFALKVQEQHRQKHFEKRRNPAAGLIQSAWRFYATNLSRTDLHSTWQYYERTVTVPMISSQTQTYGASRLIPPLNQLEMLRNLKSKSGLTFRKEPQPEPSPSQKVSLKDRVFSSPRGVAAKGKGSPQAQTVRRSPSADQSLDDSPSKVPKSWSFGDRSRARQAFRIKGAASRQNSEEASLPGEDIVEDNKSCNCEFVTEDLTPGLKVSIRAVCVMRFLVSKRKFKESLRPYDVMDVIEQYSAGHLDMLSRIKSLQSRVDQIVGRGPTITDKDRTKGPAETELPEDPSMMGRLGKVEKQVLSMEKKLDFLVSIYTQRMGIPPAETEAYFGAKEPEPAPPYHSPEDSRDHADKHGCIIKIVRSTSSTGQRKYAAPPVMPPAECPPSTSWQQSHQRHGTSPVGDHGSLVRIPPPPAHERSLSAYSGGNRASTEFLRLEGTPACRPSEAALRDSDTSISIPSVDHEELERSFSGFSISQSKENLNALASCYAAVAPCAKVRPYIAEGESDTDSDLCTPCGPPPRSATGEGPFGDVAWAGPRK
Assay [4] concerns the target Potassium voltage-gated channel subfamily KQT member 1 (Homo sapiens) (UniProt P51787). Put plainly: KCNQ1 channel current potentiators, confirmation, orthogonal assay for KCNQ1 potentiator project, IonWorks patch clamp, KCNQ1-CHO cells (AID 493184).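 As to current potentiation: percent change of the same well's current before compound addition so 0% = no change.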 Particulars: automated patch clamp current, at 10 µM; hits give high values. The essentials: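 Read-out: Percent current increase versus pre-compound level | Assay system: CHO cells carrying KCNQ1 | Measured by: Automated perforated-patch electrophysiology | Medium: External bath solution at pH 7.4 | Dosing: One dose, 10 µM final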
(In general: In patch-clamp work, channel activity is measured electrically.)

Calls of active or inactive are those of the source.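 The calls were made as follows, unless noted: active = current rise at least 3 SD above the untreated control mean in each of two repeat wells; inactive = the rest.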

Sequence of Potassium voltage-gated channel subfamily KQT member 1 (Homo sapiens) (P51787 whole entry, looked up): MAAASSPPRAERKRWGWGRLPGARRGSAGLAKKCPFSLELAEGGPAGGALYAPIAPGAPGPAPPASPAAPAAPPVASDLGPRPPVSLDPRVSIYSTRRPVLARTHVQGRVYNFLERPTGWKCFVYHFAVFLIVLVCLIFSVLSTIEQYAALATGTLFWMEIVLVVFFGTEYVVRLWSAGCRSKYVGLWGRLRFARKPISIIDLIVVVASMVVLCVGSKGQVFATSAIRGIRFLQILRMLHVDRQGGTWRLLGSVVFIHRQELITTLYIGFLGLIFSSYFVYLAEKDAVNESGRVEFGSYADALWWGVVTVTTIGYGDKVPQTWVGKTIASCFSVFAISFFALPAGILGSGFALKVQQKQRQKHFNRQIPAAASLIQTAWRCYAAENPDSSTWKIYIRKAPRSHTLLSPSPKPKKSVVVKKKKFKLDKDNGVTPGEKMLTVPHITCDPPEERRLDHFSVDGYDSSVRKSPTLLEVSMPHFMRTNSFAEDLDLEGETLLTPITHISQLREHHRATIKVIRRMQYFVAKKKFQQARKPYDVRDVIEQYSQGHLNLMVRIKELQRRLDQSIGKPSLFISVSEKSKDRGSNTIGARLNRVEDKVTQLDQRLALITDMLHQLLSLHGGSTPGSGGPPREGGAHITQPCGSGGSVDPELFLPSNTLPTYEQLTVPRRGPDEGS

Consider `O=C(c1ccccn1)c1ncc(C(F)(F)F)cc1Cl`, for which the outcome in assay [1], in assay [2], in assay [3] and in assay [4] was inactive.
For the molecule `O=C1CN(S(=O)(=O)c2ccccc2)CC(=O)N1CCc1ccccc1`, the result in assay [1], in assay [2], in assay [3] and in assay [4] was inactive.
`Cc1cc(/C=C2\SC(=Nc3ccc(F)cc3)NC2=O)c(C)n1-c1ccc(S(N)(=O)=O)cc1`: the result in assay [1], in assay [2], in assay [3] and in assay [4] was inactive.
For `CNC(=O)c1cc(-c2ccc(Cl)cc2)n(-c2ccccc2)n1`, the outcome in assay [1], in assay [2], in assay [3] and in assay [4] was inactive.
On to `Cc1ccc(C(C)C)c(OCc2n[nH]c(=S)o2)c1`, for which the activation in assay [1] is 154% (active). The potentiation is 27% (active) in assay [2] and 160% (active) in assay [3]. The result in assay [4] was inactive.
As to `COc1ccc(OC)c(/C=C2\SC(=S)N(NS(=O)(=O)c3ccc(C)cc3)C2=O)c1`, the activation in assay [1] was 166% (active). Also, the potentiation in assay [2] was 102% (active); in assay [3] it was 240% (active). In addition, in assay [4], the current potentiation is 47.4% (active).
In the case of `COc1cccc2sc(N(CCCN(C)C)C(=O)CCS(=O)(=O)c3ccccc3)nc12`, the result in assay [1], in assay [2], in assay [3] and in assay [4] was inactive.
For `CCOC(=O)Cn1c2ccccc2c2nc3ccccc3nc21`, the result in assay [1], in assay [2], in assay [3] and in assay [4] was inactive.
Turning to `C/C(=N\NC(=O)c1cccc(Br)c1)c1ccccn1`, the result in assay [1], in assay [2], in assay [3] and in assay [4] was inactive.
Consider `S=c1[nH]cnc2scc(-c3ccccc3)c12`, for which the activation in assay [1] is 192% (active). Further, the potentiation was 52% (active) in assay [2] and 205% (active) in assay [3]. The outcome in assay [4] was inactive.
With `N#CC1(c2ccc(NC(=O)c3ccccc3F)cc2)CCCC1`, the result in assay [1], in assay [2], in assay [3] and in assay [4] was inactive.
For the molecule `CCOC(=O)c1ccc(Oc2nc(NC(C)(C)C)nc(N(C)C)n2)cc1`, the result in assay [1], in assay [2], in assay [3] and in assay [4] was inactive.
For `O=C(NC(=S)NCCc1ccccc1)c1cccc(Cl)c1`, the activation in assay [1] is 182% (active). In addition, the potentiation in assay [2] is 141% (active); in assay [3] it was 342% (active). Further, the outcome in assay [4] was inactive.
Consider `COc1ccc(Cl)cc1N(C)C(=O)CCNC(=O)Cn1cnc2ccccc2c1=O`, for which the outcome in assay [1] and in assay [4] was inactive. In addition, the potentiation in assay [2] is 22.5% (active); in assay [3] it was 157% (active).
In the case of `O=C(Nc1ccc(Cl)cn1)c1cccc(S(=O)(=O)N2CCOCC2)c1`, the outcome in assay [1], in assay [2], in assay [3] and in assay [4] was inactive.
Turning to `FC(F)(F)c1cc(N2CCNCC2)c2ccccc2n1`, the result in assay [1], in assay [2], in assay [3] and in assay [4] was inactive.
`COc1ccc(C2c3ccc4ccccc4c3Oc3ncn(CCN4CCOCC4)c(=N)c32)cc1` (stereo not given): the outcome in assay [1], in assay [2], in assay [3] and in assay [4] was inactive.
Take `FC(F)(F)c1cnc2c(c1)[nH]c(=S)n2-c1ccc(Cl)cc1`: the activation in assay [1] is 142% (active). The potentiation in assay [2] was 27% (active); in assay [3], 178% (active). Besides, the result in assay [4] was inactive.
As for `OCCN1CCN(CCCN2c3ccccc3Sc3ccc(Cl)cc32)CC1`, the result in assay [1], in assay [2], in assay [3] and in assay [4] was inactive.
For `Cc1cc(/C=N/NC(=O)c2nn(C)cc2Cl)c(C)n1-c1cccc(Br)c1`, the outcome in assay [1], in assay [2], in assay [3] and in assay [4] was inactive.
Regarding `Oc1c(N=NC(=S)Nc2ccccc2F)c2ccccc2n1Cc1ccccc1Cl`, the activation in assay [1] was 180% (active). Also, the values for the potentiation in assay [2] and in assay [3] were 81.5% (active) and 210% (active), respectively. Moreover, in assay [4], the result was inactive.
In the case of `O=C(NC(=S)N1CCCC1)c1ccc(Cl)cc1`, the activation in assay [1] was 150% (active). Besides, the result in assay [2], in assay [3] and in assay [4] was inactive.
Consider `Cn1cc(-c2nnnn2-c2ccccc2)c(=O)c2ccccc21`, for which the outcome in assay [1], in assay [2], in assay [3] and in assay [4] was inactive.
Turning to `S=c1nc(-c2ccc(Br)cc2)[nH]c2ccccc12`, the activation in assay [1] is 572% (active). The potentiation in assay [2] was 188% (active); in assay [3] it was 538% (active). Further, the result in assay [4] was inactive.
On the same counts, the results for `S=c1nc(SCc2ccccc2)[nH]c2ccccc12` are 458% (active), 320% (active), 500% (active) and “inactive”.
Regarding `OCCCCNCc1ccc(OCc2ccc(Cl)cc2Cl)cc1`, the outcome in assay [1], in assay [3] and in assay [4] was inactive. In assay [2], the potentiation was 23.5% (active).
For `CC(NC(=S)NC(=O)c1ccccc1Br)c1ccccc1` (stereo not given), the outcome in assay [1] and in assay [4] was inactive. Moreover, the potentiation in assay [2] is 84% (active); in assay [3] it was 184% (active).
Turning to `O=C(NNC(=S)NC(=O)c1ccco1)c1ccc(F)cc1`, the activation in assay [1] is 198% (active). In addition, the figures for the potentiation in assay [2] and in assay [3] were 69% (active) and 232% (active), respectively. Further, the result in assay [4] was inactive.
`Clc1ccc(C(c2ccccc2)N2CCNCC2)cc1` (stereo not given): the result in assay [1], in assay [2], in assay [3] and in assay [4] was inactive.
Consider `COc1ccc(C)c2sc(NC(=O)C3=COCCO3)nc12`, for which the outcome in assay [1], in assay [2], in assay [3] and in assay [4] was inactive.

The values above are taken from PubChem BioAssay.
